Laboratory results as given in ChEMBL document CHEMBL3612009, “Synthesis and structure-activity relationship study of a new series of antiparasitic aryloxyl thiosemicarbazones inhibiting Trypanosoma cruzi cruzain” (Eur J Med Chem, 2015).

Columns and labels:
[1] = Selectivity index, ratio of CC50 for mouse L929 cells to IC50 for amastigote and trypomastigote forms of Trypanosoma cruzi Tulahuen; assay type: functional
Method in brief: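 SI = CC50 in uninfected L-929 fibroblasts (alamarBlue, 96 h) divided by IC50 against intracellular amastigote/trypomastigote forms (beta-galactosidase assay, 7 days).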

[2] = Cytotoxicity against mouse L929 cells assessed as cell viability after 96 hrs by alamarBlue assay; assay type: cell-based
Method in brief: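 Uninfected L-929 cells at the same cell number and timing as the beta-galactosidase assay; increasing concentrations starting at the T. cruzi IC50, quadruplicate. After 96 h, alamarBlue added; absorbance at 570 and 600 nm read 6 h later. Viability as % reduction versus untreated; CC50 by linear interpolation.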

[3] = Cytotoxicity against BALB/c mouse splenocytes assessed as maximum non-toxic concentration by measuring [3H]-thymidine incorporation after 24 hrs by liquid scintillation counting; assay type: cell-based, Splenocyte
Method in brief: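 BALB/c splenocytes, 5 x 10^6 cells/well, given compounds at 1.23, 3.7, 33.33 and 100 µg/mL, 1% DMSO final, triplicate; 24 h at 37 °C, 5% CO2. Then 1.0 µCi [3H]-thymidine added; cells harvested and counted by liquid scintillation. Highest non-cytotoxic concentration taken from % incorporation.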

[4] = tested on: Trypanosoma cruzi; assay: Antitrypanosomal activity against amastigote and trypomastigote forms of Trypanosoma cruzi Tulahuen expressing beta-galactosidase gene infected in mouse L-929 cells assessed as inhibition of parasite growth at 100 uM after 7 days by colorimetric betagalactosidase assay; assay type: functional; details: L929, 168 h
[5] = tested on: Trypanosoma cruzi; assay: Antiparasitic activity against epimastigotes of Trypanosoma cruzi Dm28c assessed as reduction of parasite count after 5 days; assay type: functional; details: 120 h
[6] = target: Cruzipain (Trypanosoma cruzi) (UniProt P25779); assay: Inhibition of Trypanosoma cruzi catalytic activity of cruzain using Z-FR-AMC as substrate at 50 uM after 10 mins by fluorescence assay
[7] = tested on: Trypanosoma cruzi; assay: Antitrypanosomal activity against amastigote and trypomastigote forms of Trypanosoma cruzi Tulahuen expressing beta-galactosidase gene infected in mouse L-929 cells assessed as inhibition of parasite growth after 7 days by colorimetric betagalactosidase assay; assay type: functional, organism-based; details: L929, 168 h
[8] = tested on: Trypanosoma cruzi; assay: Antiparasitic activity against trypomastigotes of Trypanosoma cruzi Y assessed as reduction of parasite count after 24 hrs; assay type: functional

Cruzipain (Trypanosoma cruzi), sequence (P25779 123-467 limits assumed): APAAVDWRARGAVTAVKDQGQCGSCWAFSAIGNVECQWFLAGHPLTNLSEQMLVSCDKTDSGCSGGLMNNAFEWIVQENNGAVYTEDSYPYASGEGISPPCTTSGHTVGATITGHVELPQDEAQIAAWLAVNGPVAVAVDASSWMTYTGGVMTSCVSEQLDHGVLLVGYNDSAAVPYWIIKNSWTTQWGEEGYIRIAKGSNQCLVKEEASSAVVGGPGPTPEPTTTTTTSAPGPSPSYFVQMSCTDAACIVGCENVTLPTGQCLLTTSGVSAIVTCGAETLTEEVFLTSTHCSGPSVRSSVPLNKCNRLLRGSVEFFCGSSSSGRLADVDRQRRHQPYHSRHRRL

| Structure (SMILES) | Ratio CC50/IC50 [1] | CC50 at 96 h [2] | MNTC at 24 h [3] | inhibition at 100 µM [4] | IC50 [5] | inhibition [6] | IC50 [7] | CC50 [8] |
| --- | --- | --- | --- | --- | --- | --- | --- | --- |
| NC(=S)N/N=C(\COc1cccc(Br)c1)c1ccc(Br)cc1 | >1.2 | > 180 µM | 2700 nM | > 70% | 3.9 µM | 81.3% | 149 µM | 6.2 µM |
| NC(=S)N/N=C(\COc1ccc(-c2ccccc2)cc1)c1ccc(Br)cc1 | 1.2 | 90.8 µM | 22700 nM | > 70% | 4.1 µM | 63.7% | 76.6 µM | 12.3 µM |
| NC(=S)N/N=C(\COc1ccccc1Cl)c1ccc(Br)cc1 | 1.9 | 25.1 µM | < 2500 nM | > 70% | 3.5 µM | 58.9% | 13.5 µM | 6 µM |
| NC(=S)N/N=C(\COc1cccc(-c2ccccc2)c1)c1ccc(Br)cc1 |  |  | 2300 nM | > 70% | 4.4 µM | 65.4% | > 182 µM | 28.3 µM |
| NC(=S)N/N=C(/COc1ccc(Br)cc1)c1ccc(Cl)cc1 | 1.7 | 25.1 µM | 12500 nM | > 70% | 3.6 µM | 67.5% | 14.8 µM | 5.3 µM |
| NC(=S)N/N=C(\COc1ccc(I)cc1)c1ccc(Br)cc1 | 2.4 | < 20.4 µM | 2100 nM | > 70% | 2.9 µM | 63.3% | 8.6 µM | 2.1 µM |
| CC(C)(C)c1ccc(OC/C(=N\NC(N)=S)c2ccc(Br)cc2)cc1 | 1.6 | 23.8 µM | 2400 nM | > 70% | 5.2 µM | 85.3% | 15.2 µM | 2.2 µM |
| NC(=S)N/N=C(\COc1ccc(Cl)cc1)c1ccc(Br)cc1 | <2.2 | < 25.1 µM | < 2500 nM | > 70% | 4.6 µM | 73.6% | 11.2 µM | 5.7 µM |
| NC(=S)N/N=C(/COc1ccc(Br)cc1)c1ccccc1 | <2.7 | < 27.5 µM | 68600 nM | > 70% | 14.5 µM | 67.6% | 10.2 µM | 2.4 µM |
| COc1ccc(OC/C(=N\NC(N)=S)c2ccc(Br)cc2)cc1 | 11.4 | 102 µM | < 2500 nM | > 70% | 1.8 µM | 75.8% | 8.9 µM | 3.7 µM |
| Fc1ccc(/C(COc2ccc(Br)cc2)=N\NC(=S)Nc2ccccc2)cc1 |  |  |  | > 70% |  | 35% |  | 15.6 µM |
| NC(=S)N/N=C(/COc1ccc(Br)cc1)c1cccc2ccccc12 | 2.5 | 12.1 µM | 2400 nM | > 70% | 7.5 µM | 73.6% | 4.8 µM | 14.7 µM |
| COc1cccc(OC/C(=N\NC(N)=S)c2ccc(Br)cc2)c1 | 5.1 | 50.7 µM | 2500 nM | > 70% | 3.7 µM | 62.8% | 9.9 µM | 1.2 µM |
| NC(=S)N/N=C(\COc1ccccc1)c1ccc(Br)cc1 | 10.2 | 54.9 µM | 137000 nM | > 70% | 3 µM | 61.8% | 5.4 µM | 6.6 µM |
| NC(=S)N/N=C(\COc1cccc(Cl)c1)c1ccc(Br)cc1 | <2 | < 50.2 µM | 2500 nM | > 70% | 2.2 µM | 51.8% | 25.1 µM | 1.6 µM |
| NC(=S)N/N=C(\COc1cccc(Cl)c1Cl)c1ccc(Br)cc1 | 2.8 | 23.1 µM | 23100 nM | > 70% | 4.4 µM | 81.8% | 10.8 µM | 5.7 µM |
| NC(=S)N/N=C(\COc1ccc2ccccc2c1)c1ccc(Br)cc1 | >14.3 | > 193 µM | 2400 nM | > 70% | 5.3 µM | 72.1% | 13.5 µM | 5 µM |
| NC(=S)N/N=C(/COc1ccc(Br)cc1)c1ccc(Br)cc1 | >2.8 | 22.6 µM | 22600 nM | > 70% | 11.9 µM | 11.8% | < 8.1 µM | 3.9 µM |
| COc1ccc(/C(COc2ccc(Br)cc2)=N\NC(N)=S)cc1 | <2.1 | < 25.4 µM | 2500 nM | > 70% | 3.1 µM | 38.7% | 11.9 µM | 5 µM |
| CCc1ccc(OC/C(=N\NC(N)=S)c2ccc(Br)cc2)cc1 | <4 | < 25.5 µM | 2600 nM | > 70% | 2.1 µM | 75.1% | 6.4 µM | 1.8 µM |
| CC1CS(=O)(=O)CCN1/N=C/c1ccc([N+](=O)[O-])o1 (stereo not given) [NIFURTIMOX] |  |  |  |  |  |  |  | 2.7 µM |
| CC(=O)Nc1ccc(OC/C(=N\NC(N)=S)c2ccc(Br)cc2)cc1 | 2.2 | 94.9 µM | 2400 nM | > 70% | 15.6 µM | 80.7% | 43.2 µM | 3.5 µM |
| NC(=S)N/N=C(\COc1cccc2ccccc12)c1ccc(Br)cc1 | <2 | < 96.5 µM | 2400 nM | > 70% | 3 µM |  | 48.3 µM | 3.4 µM |
| COc1ccc(/C(COc2ccc(Br)cc2)=N\NC(=S)Nc2ccccc2)cc1 |  |  |  | > 70% | 10.2 µM | 42.8% |  |  |
| CNC(=S)N/N=C(/COc1ccc(Br)cc1)c1ccc(F)cc1 |  |  |  | > 70% | 15.7 µM | 30% |  | 7.4 µM |
| CNC(=S)N/N=C(/COc1ccc(Br)cc1)c1ccc(OC)cc1 |  |  |  | > 70% | 4.5 µM | 29.8% |  | 3.6 µM |
